Tests used:
Assay type in all cases: functional
MDA-MB-468 = assay: Antiproliferative activity against human MDA-MB-468 cells assessed as cell growth inhibition at 10 uM incubated for 48 hrs by sulforhodamine B assay relative to control
In short: (§1)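 NCI-60 single-dose screen at 10^-5 M. Cells grown in RPMI 1640 with 5% FBS and 2 mM L-glutamine, plated at 5,000–40,000 cells/well, and preincubated 24 h. Drug (DMSO stock) added and incubated 48 h at 37 °C, 5% CO2. Adherent cells fixed with cold TCA, stained with 0.4% SRB in 1% acetic acid, dye solubilized in 10 mM trizma base, A515 read. Percent growth taken against time-zero and untreated control.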

T47D = assay: Antiproliferative activity against human T47D cells assessed as cell growth inhibition at 10 uM incubated for 48 hrs by sulforhodamine B assay relative to control; in short: as §1
Hs-578T = assay: Antiproliferative activity against human Hs-578T cells assessed as cell growth inhibition at 10 uM incubated for 48 hrs by sulforhodamine B assay relative to control; in short: as §1
MCF7 = assay: Antiproliferative activity against human MCF7 cells assessed as cell growth inhibition at 10 uM incubated for 48 hrs by sulforhodamine B assay relative to control; in short: as §1
PC-3 = assay: Antiproliferative activity against human PC-3 cells assessed as cell growth inhibition at 10 uM incubated for 48 hrs by sulforhodamine B assay relative to control; in short: as §1
RXF 393 = assay: Antiproliferative activity against human RXF 393 cells assessed as cell growth inhibition at 10 uM incubated for 48 hrs by sulforhodamine B assay relative to control; in short: as §1
ACHN = assay: Antiproliferative activity against human ACHN cells assessed as cell growth inhibition at 10 uM incubated for 48 hrs by sulforhodamine B assay relative to control
In short: (§2)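 Single-dose NCI-60 prescreen at 10^-5 M. Cells in RPMI 1640 with 5% FBS and 2 mM L-glutamine, seeded 5,000–40,000 cells/well with 24 h preincubation, then drug exposure for 48 h at 37 °C under 5% CO2. Growth read by SRB staining of TCA-fixed cells at 515 nm against time-zero and untreated controls. Negative growth values denote cell kill.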

786-0 = assay: Antiproliferative activity against human 786-0 cells assessed as cell growth inhibition at 10 uM incubated for 48 hrs by sulforhodamine B assay relative to control; in short: as §2
NCI/ADR-RES = assay: Antiproliferative activity against human NCI/ADR-RES cells assessed as cell growth inhibition at 10 uM incubated for 48 hrs by sulforhodamine B assay relative to control; in short: as §1
OVCAR-5 = assay: Antiproliferative activity against human OVCAR-5 cells assessed as cell growth inhibition at 10 uM incubated for 48 hrs by sulforhodamine B assay relative to control; in short: as §1
OVCAR-4 = assay: Antiproliferative activity against human OVCAR-4 cells assessed as cell growth inhibition at 10 uM incubated for 48 hrs by sulforhodamine B assay relative to control; in short: as §1
IGROV-1 = assay: Antiproliferative activity against human IGROV-1 cells assessed as cell growth inhibition at 10 uM incubated for 48 hrs by sulforhodamine B assay relative to control; in short: as §1
SK-MEL-5 = assay: Antiproliferative activity against human SK-MEL-5 cells assessed as cell growth inhibition at 10 uM incubated for 48 hrs by sulforhodamine B assay relative to control; in short: as §1
M14 = assay: Antiproliferative activity against human M14 cells assessed as cell growth inhibition at 10 uM incubated for 48 hrs by sulforhodamine B assay relative to control; in short: as §1
LOX IMVI = assay: Antiproliferative activity against human LOX IMVI cells assessed as cell growth inhibition at 10 uM incubated for 48 hrs by sulforhodamine B assay relative to control; in short: as §1
U-251 = assay: Antiproliferative activity against human U-251 cells assessed as cell growth inhibition at 10 uM incubated for 48 hrs by sulforhodamine B assay relative to control; in short: as §1
SF-539 = assay: Antiproliferative activity against human SF-539 cells assessed as cell growth inhibition at 10 uM incubated for 48 hrs by sulforhodamine B assay relative to control; in short: as §1
SF-268 = assay: Antiproliferative activity against human SF-268 cells assessed as cell growth inhibition at 10 uM incubated for 48 hrs by sulforhodamine B assay relative to control; in short: as §1
SW-620 = assay: Antiproliferative activity against human SW620 cells assessed as cell growth inhibition at 10 uM incubated for 48 hrs by sulforhodamine B assay relative to control; in short: as §1
HCT-15 = assay: Antiproliferative activity against human HCT-15 cells assessed as cell growth inhibition at 10 uM incubated for 48 hrs by sulforhodamine B assay relative to control
In short: (§3)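 NCI-60 one-dose prescreen at 10^-5 M. Cells grown in RPMI 1640 with 5% FBS and 2 mM glutamine, preincubated 24 h, then exposed 48 h at 37 °C. Adherent lines TCA-fixed, SRB-stained, A515 read. Growth percent relative to time-zero and control; negative values mean cell kill.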

NCI-H522 = assay: Antiproliferative activity against human NCI-H522 cells assessed as cell growth inhibition at 10 uM incubated for 48 hrs by sulforhodamine B assay relative to control; in short: as §1
NCI-H460 = assay: Antiproliferative activity against human NCI-H460 cells assessed as cell growth inhibition at 10 uM incubated for 48 hrs by sulforhodamine B assay relative to control; in short: as §1
NCI-H322M = assay: Antiproliferative activity against human NCI-H322M cells assessed as cell growth inhibition at 10 uM incubated for 48 hrs by sulforhodamine B assay relative to control; in short: as §1
NCI-H23 = assay: Antiproliferative activity against human NCI-H23 cells assessed as cell growth inhibition at 10 uM incubated for 48 hrs by sulforhodamine B assay relative to control; in short: as §1
NCI-H226 = assay: Antiproliferative activity against human NCI-H226 cells assessed as cell growth inhibition at 10 uM incubated for 48 hrs by sulforhodamine B assay relative to control; in short: as §1
HOP-92 = assay: Antiproliferative activity against human HOP-92 cells assessed as cell growth inhibition at 10 uM incubated for 48 hrs by sulforhodamine B assay relative to control; in short: as §3
EKVX = assay: Antiproliferative activity against human EKVX cells assessed as cell growth inhibition at 10 uM incubated for 48 hrs by sulforhodamine B assay relative to control; in short: as §3
A549 = assay: Antiproliferative activity against human A549 cells assessed as cell growth inhibition at 10 uM incubated for 48 hrs by sulforhodamine B assay relative to control; in short: as §2
RPMI-8226 = assay: Antiproliferative activity against human RPMI-8226 cells assessed as cell growth inhibition at 10 uM incubated for 48 hrs by sulforhodamine B assay relative to control; in short: as §1
MOLT-4 = assay: Antiproliferative activity against human MOLT-4 cells assessed as cell growth inhibition at 10 uM incubated for 48 hrs by sulforhodamine B assay relative to control; in short: as §1
CCRF-CEM = assay: Antiproliferative activity against human CCRF-CEM cells assessed as cell growth inhibition at 10 uM incubated for 48 hrs by sulforhodamine B assay relative to control; in short: as §2
A498 = assay: Antiproliferative activity against human A498 cells assessed as cell growth inhibition at 10 uM incubated for 48 hrs by sulforhodamine B assay relative to control; in short: as §2

SMILES: CCc1ccc(-c2cn3ccnc3c(-c3ccc4ncn(Cc5ccccc5)c4c3)n2)cc1
- inhibition at 10 µM (MDA-MB-468): 17.2%
- inhibition at 10 µM (T47D): 94.8%
- inhibition at 10 µM (Hs-578T): 21.8%
- inhibition at 10 µM (MCF7): 58%
- inhibition at 10 µM (PC-3): 50.4%
- inhibition at 10 µM (RXF 393): 30.7%
- inhibition at 10 µM (ACHN): 44.7%
- inhibition at 10 µM (786-0): 38.1%
- inhibition at 10 µM (NCI/ADR-RES): 41.2%
- inhibition at 10 µM (OVCAR-5): 14.9%
- inhibition at 10 µM (OVCAR-4): 35.1%
- inhibition at 10 µM (IGROV-1): 25%
- inhibition at 10 µM (SK-MEL-5): 47.9%
- inhibition at 10 µM (M14): 36.4%
- inhibition at 10 µM (LOX IMVI): 50.1%
- inhibition at 10 µM (U-251): 46.1%
- inhibition at 10 µM (SF-539): 21.2%
- inhibition at 10 µM (SF-268): 30.5%
- inhibition at 10 µM (SW-620): 18.8%
- inhibition at 10 µM (HCT-15): 74.7%
- inhibition at 10 µM (NCI-H522): 45.9%
- inhibition at 10 µM (NCI-H460): 42%
- inhibition at 10 µM (NCI-H322M): 0.89%
- inhibition at 10 µM (NCI-H23): 23%
- inhibition at 10 µM (NCI-H226): 1.48%
- inhibition at 10 µM (HOP-92): 36.1%
- inhibition at 10 µM (EKVX): 39.7%
- inhibition at 10 µM (A549): 45.4%
- inhibition at 10 µM (RPMI-8226): 55.4%
- inhibition at 10 µM (MOLT-4): 54.2%
- inhibition at 10 µM (CCRF-CEM): 49.7%

SMILES: Fc1ccc(-c2cn3ccnc3c(-c3ccc4ncn(C5CCCCC5)c4c3)n2)cc1
- inhibition at 10 µM (MDA-MB-468): 19.5%
- inhibition at 10 µM (T47D): 33.3%
- inhibition at 10 µM (Hs-578T): 17.6%
- inhibition at 10 µM (MCF7): 9.17%
- inhibition at 10 µM (PC-3): 53.6%
- inhibition at 10 µM (RXF 393): 24.4%
- inhibition at 10 µM (ACHN): 9.02%
- inhibition at 10 µM (786-0): 11.2%
- inhibition at 10 µM (NCI/ADR-RES): 0.69%
- inhibition at 10 µM (OVCAR-5): 10.3%
- inhibition at 10 µM (OVCAR-4): 5.73%
- inhibition at 10 µM (SK-MEL-5): 7.36%
- inhibition at 10 µM (M14): 2.98%
- inhibition at 10 µM (LOX IMVI): 3.5%
- inhibition at 10 µM (U-251): 7.94%
- inhibition at 10 µM (SF-539): 17.3%
- inhibition at 10 µM (SF-268): 10.7%
- inhibition at 10 µM (SW-620): 8.38%
- inhibition at 10 µM (HCT-15): 7.59%
- inhibition at 10 µM (NCI-H522): 15.5%
- inhibition at 10 µM (NCI-H460): 6.12%
- inhibition at 10 µM (NCI-H322M): 0.01%
- inhibition at 10 µM (NCI-H23): 2.36%
- inhibition at 10 µM (NCI-H226): 23.3%
- inhibition at 10 µM (HOP-92): 35.2%
- inhibition at 10 µM (EKVX): 10.5%
- inhibition at 10 µM (A549): 12.8%
- inhibition at 10 µM (RPMI-8226): 50.1%
- inhibition at 10 µM (MOLT-4): 25.2%
- inhibition at 10 µM (CCRF-CEM): 33.4%

SMILES: O=Cc1ccc(-c2cn3ccnc3c(-c3ccc4ncn(C5CCCCC5)c4c3)n2)cc1
- inhibition at 10 µM (T47D): 98%
- inhibition at 10 µM (Hs-578T): 45.5%
- inhibition at 10 µM (MCF7): 47.8%
- inhibition at 10 µM (PC-3): 19%
- inhibition at 10 µM (RXF 393): 25%
- inhibition at 10 µM (ACHN): 11.6%
- inhibition at 10 µM (A498): 11.2%
- inhibition at 10 µM (786-0): 46.7%
- inhibition at 10 µM (NCI/ADR-RES): 37.4%
- inhibition at 10 µM (OVCAR-4): 16.9%
- inhibition at 10 µM (IGROV-1): 21.3%
- inhibition at 10 µM (SK-MEL-5): 56.5%
- inhibition at 10 µM (M14): 23%
- inhibition at 10 µM (LOX IMVI): 46.9%
- inhibition at 10 µM (U-251): 32%
- inhibition at 10 µM (SF-539): 31.5%
- inhibition at 10 µM (SF-268): 27.1%
- inhibition at 10 µM (SW-620): 4.21%
- inhibition at 10 µM (HCT-15): 49.1%
- inhibition at 10 µM (NCI-H522): 25.2%
- inhibition at 10 µM (NCI-H460): 37.8%
- inhibition at 10 µM (NCI-H322M): 11.2%
- inhibition at 10 µM (NCI-H23): 54.5%
- inhibition at 10 µM (NCI-H226): 0.53%
- inhibition at 10 µM (HOP-92): 43%
- inhibition at 10 µM (EKVX): 20.9%
- inhibition at 10 µM (RPMI-8226): 82.5%
- inhibition at 10 µM (MOLT-4): 58.7%
- inhibition at 10 µM (CCRF-CEM): 77.9%

SMILES: O=Cc1ccc(-c2cn3ccnc3c(-c3ccc4ncn(Cc5ccccc5)c4c3)n2)cc1
- inhibition at 10 µM (T47D): 98%
- inhibition at 10 µM (Hs-578T): 45.5%
- inhibition at 10 µM (MCF7): 47.8%
- inhibition at 10 µM (PC-3): 19%
- inhibition at 10 µM (RXF 393): 25%
- inhibition at 10 µM (ACHN): 11.6%
- inhibition at 10 µM (A498): 11.2%
- inhibition at 10 µM (786-0): 46.7%
- inhibition at 10 µM (NCI/ADR-RES): 37.4%
- inhibition at 10 µM (OVCAR-4): 16.9%
- inhibition at 10 µM (IGROV-1): 21.3%
- inhibition at 10 µM (SK-MEL-5): 56.5%
- inhibition at 10 µM (M14): 23%
- inhibition at 10 µM (LOX IMVI): 46.9%
- inhibition at 10 µM (U-251): 32%
- inhibition at 10 µM (SF-539): 31.5%
- inhibition at 10 µM (SF-268): 27.1%
- inhibition at 10 µM (SW-620): 4.21%
- inhibition at 10 µM (HCT-15): 49.1%
- inhibition at 10 µM (NCI-H522): 25.2%
- inhibition at 10 µM (NCI-H460): 37.8%
- inhibition at 10 µM (NCI-H322M): 11.2%
- inhibition at 10 µM (NCI-H23): 54.5%
- inhibition at 10 µM (NCI-H226): 0.53%
- inhibition at 10 µM (HOP-92): 43%
- inhibition at 10 µM (EKVX): 20.9%
- inhibition at 10 µM (RPMI-8226): 82.5%
- inhibition at 10 µM (MOLT-4): 58.7%
- inhibition at 10 µM (CCRF-CEM): 77.9%

From ChEMBL document CHEMBL5247578, “Effective synthesis of benzimidazoles-imidazo[1,2-a]pyrazine conjugates: A comparative study of mono-and bis-benzimidazoles for antitumor activity” (Eur J Med Chem, 2019)
